# From ChEMBL document CHEMBL4028913, “Discovery of Novel Potent VEGFR-2 Inhibitors Exerting Significant Antiproliferative Activity against Cancer Cell Lines” (J Med Chem, 2018)
# Active and inactive are the calls of the source. The calls are words filed in the database; no cut-off is given here.
# Tests used:
# [1] = Potency index, ratio of sorafenib GI50 to test compound GI50 for human renal cancer cells; format: functional, Renal cancer cell
# Method in brief: (§1)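 GI50 is the concentration giving 50% reduction in net protein increase relative to control. Potency index is the reference-drug GI50 divided by the test-compound GI50.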
# A-431 = assay: Growth inhibition of human A431 cells at 10 uM after 72 hrs by CellTiter-Glo assay relative to control; format: functional; details: A-431, 72 h, read-out: GI
# Method in brief: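 A431 cells seeded at 2000–4000 cells/well and treated with 10 μM final compound, 0.1% DMSO, for 72 h at 37 °C, 5% CO2. Viability read by CellTiter-Glo. Inhibition ratio = 1 − Vsample/Vvehicle control; triplicate.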
# NCI-H23 = assay: Cytotoxicity against human NCI-H23 cells after 48 hrs by SRB assay; format: functional; details: NCI-H23, 48 h
# Method in brief: (§2)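 NCI-60 panel; cells grown in RPMI 1640 with 5% FBS and 2 mM L-glutamine, plated at 5000–40 000 cells/well by doubling time, preincubated 24 h (37 °C, 5% CO2). Drug added at five concentrations, 1-log steps from 10−4 to 10−8 M, for 48 h. Fixed with TCA, stained with 0.4% SRB, absorbance read at 515 nm. Percent growth computed against time-zero and untreated controls; GI50, TGI and LC50 derived.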
# SF-539 = assay: Cytotoxicity against human SF539 cells after 48 hrs by SRB assay; format: functional; details: SF-539, 48 h; method in brief: as §2
# U-251 = assay: Cytotoxicity against human U251 cells after 48 hrs by SRB assay; format: functional; details: U-251, 48 h
# Method in brief: (§3)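 NCI-60 panel, five doses at 1-log steps from 10−4 to 10−8 M. Cells grown in RPMI 1640 with 5% FBS and 2 mM L-glutamine, seeded at 5000–40 000 cells/well and preincubated 24 h. Tz plates were TCA-fixed at drug addition. Drug exposure 48 h at 37 °C, then TCA fixation, 0.4% SRB stain and absorbance at 515 nm. GI50 taken from percent growth relative to Tz and control.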
# SK-MEL-2 = assay: Cytotoxicity against human SK-MEL-2 cells after 48 hrs by SRB assay; format: functional; details: SK-MEL-2, 48 h; method in brief: as §2
# SK-MEL-28 = assay: Cytotoxicity against human SK-MEL-28 cells after 48 hrs by SRB assay; format: functional; details: SK-MEL-28, 48 h; method in brief: as §2
# TK-10 = assay: Cytotoxicity against human TK10 cells after 48 hrs by SRB assay; format: functional; details: TK-10, 48 h; method in brief: as §3
# [2] = Potency index, ratio of test compound LC50 to sorafenib LC50 for human renal cancer cells; format: functional, Renal cancer cell
# [3] = Potency index, ratio of test compound LC50 to sunitinib LC50 for human renal cancer cells; format: functional, Renal cancer cell
# [4] = Potency index, ratio of sorafenib GI50 to test compound GI50 for human colon cancer cells; format: functional, Colon cancer cell; method in brief: as §1
# [5] = Potency index, ratio of sunitinib GI50 to test compound GI50 for human CNS cancer cells; format: functional, CNS cancer cell; method in brief: as §1
# [6] = molecular target: Fibroblast growth factor receptor 2 (Homo sapiens) (UniProt P21802); assay: Inhibition of human FGFR2 at 0.5 uM relative to control
# Chain of Fibroblast growth factor receptor 2 (Homo sapiens) (P21802 22-821 limits assumed): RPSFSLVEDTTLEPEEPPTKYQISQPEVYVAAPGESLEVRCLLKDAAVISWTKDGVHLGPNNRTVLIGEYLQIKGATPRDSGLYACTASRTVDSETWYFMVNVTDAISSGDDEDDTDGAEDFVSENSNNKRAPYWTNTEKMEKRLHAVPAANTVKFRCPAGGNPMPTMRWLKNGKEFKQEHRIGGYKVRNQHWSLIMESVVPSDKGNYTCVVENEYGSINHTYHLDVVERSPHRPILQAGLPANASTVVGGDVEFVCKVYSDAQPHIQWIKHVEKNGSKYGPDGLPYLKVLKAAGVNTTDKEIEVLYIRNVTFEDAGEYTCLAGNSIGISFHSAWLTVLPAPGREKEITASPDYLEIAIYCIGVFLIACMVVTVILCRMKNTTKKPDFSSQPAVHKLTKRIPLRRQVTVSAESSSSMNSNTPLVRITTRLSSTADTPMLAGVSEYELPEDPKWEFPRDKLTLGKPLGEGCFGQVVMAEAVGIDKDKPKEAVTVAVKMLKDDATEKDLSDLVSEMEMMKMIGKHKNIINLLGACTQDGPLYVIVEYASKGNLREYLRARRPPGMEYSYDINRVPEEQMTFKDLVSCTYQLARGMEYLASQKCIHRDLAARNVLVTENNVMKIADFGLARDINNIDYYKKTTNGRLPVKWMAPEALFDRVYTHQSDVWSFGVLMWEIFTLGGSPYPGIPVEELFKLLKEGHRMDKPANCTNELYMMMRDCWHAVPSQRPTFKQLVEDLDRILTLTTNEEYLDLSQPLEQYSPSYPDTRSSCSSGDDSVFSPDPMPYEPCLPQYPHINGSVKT
# [7] = molecular target: Fibroblast growth factor receptor 3 (Homo sapiens) (UniProt P22607); assay: Inhibition of human FGFR3 at 0.5 uM relative to control
# Chain of Fibroblast growth factor receptor 3 (Homo sapiens) (P22607 23-806 limits assumed): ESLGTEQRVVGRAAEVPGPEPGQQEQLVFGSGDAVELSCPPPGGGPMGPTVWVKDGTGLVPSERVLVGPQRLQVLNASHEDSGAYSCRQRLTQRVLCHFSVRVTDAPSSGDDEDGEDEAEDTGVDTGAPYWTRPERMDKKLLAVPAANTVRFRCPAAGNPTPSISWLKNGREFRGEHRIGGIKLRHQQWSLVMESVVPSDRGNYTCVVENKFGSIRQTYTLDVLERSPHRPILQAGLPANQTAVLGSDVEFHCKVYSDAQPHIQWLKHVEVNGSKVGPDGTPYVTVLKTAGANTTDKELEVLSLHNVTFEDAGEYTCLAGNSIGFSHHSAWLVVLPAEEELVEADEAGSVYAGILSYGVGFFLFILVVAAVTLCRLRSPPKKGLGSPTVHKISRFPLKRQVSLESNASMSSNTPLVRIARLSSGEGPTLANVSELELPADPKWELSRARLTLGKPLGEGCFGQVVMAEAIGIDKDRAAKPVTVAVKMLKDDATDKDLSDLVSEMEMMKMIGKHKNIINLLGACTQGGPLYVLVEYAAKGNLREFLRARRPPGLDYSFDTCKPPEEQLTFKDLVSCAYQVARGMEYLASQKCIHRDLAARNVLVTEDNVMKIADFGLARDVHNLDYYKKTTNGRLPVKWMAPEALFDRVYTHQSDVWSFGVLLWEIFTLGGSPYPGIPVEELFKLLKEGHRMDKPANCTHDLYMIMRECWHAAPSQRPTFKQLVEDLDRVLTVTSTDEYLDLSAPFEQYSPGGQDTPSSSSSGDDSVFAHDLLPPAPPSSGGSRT
# [8] = molecular target: Ephrin type-A receptor 2 (Homo sapiens) (UniProt P29317); assay: Inhibition of human EPHA2 at 0.5 uM relative to control
# Chain of Ephrin type-A receptor 2 (Homo sapiens) (P29317 whole entry): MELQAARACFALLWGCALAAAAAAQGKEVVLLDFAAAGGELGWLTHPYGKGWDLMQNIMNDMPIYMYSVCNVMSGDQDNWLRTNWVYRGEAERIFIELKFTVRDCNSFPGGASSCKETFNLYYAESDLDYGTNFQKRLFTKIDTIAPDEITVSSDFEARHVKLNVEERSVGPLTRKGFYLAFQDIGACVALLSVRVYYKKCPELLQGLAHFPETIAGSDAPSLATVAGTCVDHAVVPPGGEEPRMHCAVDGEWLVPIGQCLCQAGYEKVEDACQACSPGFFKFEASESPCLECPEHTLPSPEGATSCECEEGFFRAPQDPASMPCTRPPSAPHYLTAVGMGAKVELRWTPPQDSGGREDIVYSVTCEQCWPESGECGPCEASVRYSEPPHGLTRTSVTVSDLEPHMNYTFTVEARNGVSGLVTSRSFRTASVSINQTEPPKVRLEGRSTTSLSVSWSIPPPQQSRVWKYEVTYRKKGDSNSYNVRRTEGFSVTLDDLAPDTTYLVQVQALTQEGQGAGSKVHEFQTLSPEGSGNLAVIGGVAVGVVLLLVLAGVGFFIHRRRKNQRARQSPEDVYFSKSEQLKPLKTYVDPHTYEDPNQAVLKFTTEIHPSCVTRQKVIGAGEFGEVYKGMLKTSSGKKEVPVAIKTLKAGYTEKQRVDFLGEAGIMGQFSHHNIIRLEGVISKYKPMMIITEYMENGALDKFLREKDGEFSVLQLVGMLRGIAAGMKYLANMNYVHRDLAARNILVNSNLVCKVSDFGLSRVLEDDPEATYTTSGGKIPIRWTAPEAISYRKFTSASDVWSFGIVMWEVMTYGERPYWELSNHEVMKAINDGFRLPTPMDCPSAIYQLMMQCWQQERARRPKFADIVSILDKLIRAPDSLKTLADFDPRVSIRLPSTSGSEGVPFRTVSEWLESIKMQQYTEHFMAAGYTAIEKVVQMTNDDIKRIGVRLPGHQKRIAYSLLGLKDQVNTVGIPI
# [9] = molecular target: Ephrin type-A receptor 8 (Homo sapiens) (UniProt P29322); assay: Inhibition of human EPHA8 at 0.5 uM relative to control
# Chain of Ephrin type-A receptor 8 (Homo sapiens) (P29322 whole entry): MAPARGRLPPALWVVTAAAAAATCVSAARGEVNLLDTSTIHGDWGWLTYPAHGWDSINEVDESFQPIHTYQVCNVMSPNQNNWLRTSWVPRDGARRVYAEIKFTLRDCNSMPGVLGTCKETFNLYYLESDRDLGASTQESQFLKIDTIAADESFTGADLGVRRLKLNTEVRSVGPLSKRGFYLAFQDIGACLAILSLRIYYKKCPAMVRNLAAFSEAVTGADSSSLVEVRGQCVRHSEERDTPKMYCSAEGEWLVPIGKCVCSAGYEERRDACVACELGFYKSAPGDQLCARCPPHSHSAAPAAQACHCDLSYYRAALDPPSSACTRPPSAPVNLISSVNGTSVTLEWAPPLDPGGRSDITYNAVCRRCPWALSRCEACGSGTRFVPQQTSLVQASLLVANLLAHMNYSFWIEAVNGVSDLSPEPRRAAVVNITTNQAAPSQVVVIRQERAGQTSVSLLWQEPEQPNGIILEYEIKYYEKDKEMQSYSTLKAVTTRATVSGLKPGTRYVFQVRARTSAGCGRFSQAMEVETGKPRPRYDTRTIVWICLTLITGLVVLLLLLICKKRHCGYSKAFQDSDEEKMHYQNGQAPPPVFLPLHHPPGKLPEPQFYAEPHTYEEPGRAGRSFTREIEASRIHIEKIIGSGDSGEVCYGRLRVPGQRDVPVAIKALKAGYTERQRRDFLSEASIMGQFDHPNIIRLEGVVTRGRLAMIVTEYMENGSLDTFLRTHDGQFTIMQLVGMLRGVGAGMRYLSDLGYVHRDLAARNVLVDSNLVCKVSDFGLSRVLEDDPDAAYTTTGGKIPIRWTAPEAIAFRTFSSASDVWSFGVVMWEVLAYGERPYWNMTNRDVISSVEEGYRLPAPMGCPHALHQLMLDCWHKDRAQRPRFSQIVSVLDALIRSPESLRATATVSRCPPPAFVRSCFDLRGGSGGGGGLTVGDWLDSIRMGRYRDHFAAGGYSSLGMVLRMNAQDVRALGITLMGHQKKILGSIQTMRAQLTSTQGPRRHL
# [10] = molecular target: Vascular endothelial growth factor receptor 1 (Homo sapiens) (UniProt P17948); assay: Inhibition of human Flt1 at 0.5 uM relative to control
# [11] = molecular target: Vascular endothelial growth factor receptor 3 (Homo sapiens) (UniProt P35916); assay: Inhibition of human Flt4 at 0.5 uM relative to control
# Chain of Vascular endothelial growth factor receptor 3 (Homo sapiens) (P35916 whole entry): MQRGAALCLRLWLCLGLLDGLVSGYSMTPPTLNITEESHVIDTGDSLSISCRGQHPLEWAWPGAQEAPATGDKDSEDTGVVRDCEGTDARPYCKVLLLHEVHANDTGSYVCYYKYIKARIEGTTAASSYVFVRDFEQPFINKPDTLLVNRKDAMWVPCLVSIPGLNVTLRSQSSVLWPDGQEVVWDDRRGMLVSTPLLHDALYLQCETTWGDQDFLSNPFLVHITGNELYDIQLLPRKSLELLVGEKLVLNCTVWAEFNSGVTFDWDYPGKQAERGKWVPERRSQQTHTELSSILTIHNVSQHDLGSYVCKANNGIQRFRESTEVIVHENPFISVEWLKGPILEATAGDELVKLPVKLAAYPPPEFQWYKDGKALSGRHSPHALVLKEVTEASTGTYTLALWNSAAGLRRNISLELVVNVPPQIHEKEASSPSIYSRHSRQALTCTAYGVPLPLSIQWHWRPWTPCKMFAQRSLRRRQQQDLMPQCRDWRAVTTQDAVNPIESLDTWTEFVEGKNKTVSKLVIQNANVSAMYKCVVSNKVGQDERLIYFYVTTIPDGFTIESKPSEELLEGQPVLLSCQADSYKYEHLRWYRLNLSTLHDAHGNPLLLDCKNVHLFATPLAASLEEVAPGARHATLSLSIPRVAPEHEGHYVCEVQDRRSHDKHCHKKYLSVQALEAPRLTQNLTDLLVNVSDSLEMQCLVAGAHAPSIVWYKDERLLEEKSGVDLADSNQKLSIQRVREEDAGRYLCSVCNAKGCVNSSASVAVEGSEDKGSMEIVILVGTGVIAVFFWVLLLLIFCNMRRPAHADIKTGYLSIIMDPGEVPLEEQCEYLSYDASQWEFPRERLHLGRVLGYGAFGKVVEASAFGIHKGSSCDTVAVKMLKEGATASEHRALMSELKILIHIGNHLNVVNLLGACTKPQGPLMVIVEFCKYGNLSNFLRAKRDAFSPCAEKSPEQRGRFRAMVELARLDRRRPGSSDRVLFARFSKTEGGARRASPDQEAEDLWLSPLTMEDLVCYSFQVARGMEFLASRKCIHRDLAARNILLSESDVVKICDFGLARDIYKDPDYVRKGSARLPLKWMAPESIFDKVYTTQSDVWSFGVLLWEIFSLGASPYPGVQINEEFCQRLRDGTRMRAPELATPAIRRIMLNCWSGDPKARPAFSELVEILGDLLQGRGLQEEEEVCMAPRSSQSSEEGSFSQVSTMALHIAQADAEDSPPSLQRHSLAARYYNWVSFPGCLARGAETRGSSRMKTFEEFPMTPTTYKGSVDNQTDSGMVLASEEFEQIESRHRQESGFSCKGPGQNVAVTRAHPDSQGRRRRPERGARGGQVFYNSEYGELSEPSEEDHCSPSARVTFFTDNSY
# [12] = read-out: LC50 (the source's name)
smiles,measurement,setting,value
COc1cc2ncnc(Oc3ccc(NC(=O)Nc4ccc(CN5CCOCC5)c(C(F)(F)F)c4)c4ccccc34)c2cc1OC,RatioGI50,[1],9.5
same,inhibition of growth at 10 µM,A-431,57.7%
same,GI50,NCI-H23,0.62 µM
same,TGI,NCI-H23,3.98 µM
same,CC50,NCI-H23; [12],> 100 µM
same,GI50,SF-539,1.58 µM
same,TGI,SF-539,19.5 µM
same,CC50,SF-539; [12],52.5 µM
same,GI50,U-251,1.05 µM
same,TGI,U-251,3.98 µM
same,CC50,U-251; [12],27.5 µM
same,GI50,SK-MEL-2,1.48 µM
same,TGI,SK-MEL-2,13.8 µM
same,CC50,SK-MEL-2; [12],> 100 µM
same,GI50,SK-MEL-28,0.89 µM
same,TGI,SK-MEL-28,4.79 µM
same,CC50,SK-MEL-28; [12],42.7 µM
same,GI50,TK-10,0.38 µM
same,TGI,TK-10,5.89 µM
same,CC50,TK-10; [12],35.5 µM
same,RatioLC50,[2],2
same,RatioLC50,[3],1.3
same,RatioGI50,[4],1.6 - 2.9
same,RatioGI50,[5],1.1 - 3.7
same,inhibition,[6],> 96%
same,inhibition,[7],> 96%
same,inhibition,[8],Active
same,inhibition,[9],Active
same,inhibition,[10],Active
same,inhibition,[11],Active
